Calls of active or inactive are those of the source.

Test [1] deals with Mus musculus. The test is described as follows: Antinociceptive activity in oxaliplatin-induced neuropathic pain 4r5CD-1 albino mouse model assessed as reduction in licking latency at 30 mg/kg, po treated on day 15 post oxaliplatin treatment measure at 30 to 45 mins post dose by cold plate test. Type of test: functional, organism-based. Put shortly: (§1)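 Male CD-1 mice (22–25 g) received oxaliplatin 2.4 mg/kg i.p. in 5% glucose on days 1-2, 5-9, 12-14. On day 15 a single p.o. dose (10 or 30 mg/kg) suspended in CMC was given. Cold plate at 4 °C ± 1 °C, 60 s cut-off, latency to first paw lick or lift timed after dosing. 10 mice per group over 2 sets, mean ± S.E.M., one-way ANOVA with Bonferroni.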

Test [2] deals with T1, Monoglyceride lipase (Homo sapiens) (UniProt Q99685).
T1 sequence (whole entry): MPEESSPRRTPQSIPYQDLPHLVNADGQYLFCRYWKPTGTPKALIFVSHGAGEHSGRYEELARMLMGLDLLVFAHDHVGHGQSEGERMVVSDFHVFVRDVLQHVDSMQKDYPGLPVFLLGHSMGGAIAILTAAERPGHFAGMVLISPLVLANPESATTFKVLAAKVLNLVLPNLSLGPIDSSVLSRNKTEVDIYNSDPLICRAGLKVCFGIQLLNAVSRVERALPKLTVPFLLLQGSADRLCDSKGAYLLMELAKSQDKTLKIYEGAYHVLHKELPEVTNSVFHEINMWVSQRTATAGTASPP
Conditions: 20 uM.

Test [3] concerns Mus musculus. As to the kind of experiment: Antinociceptive activity in oxaliplatin-induced neuropathic pain 4r5CD-1 albino mouse model assessed as reduction in licking latency at 10 mg/kg, po treated on day 15 post oxaliplatin treatment measure at 30 mins post dose by cold plate test. In kind it is functional, organism-based. The essentials: as §1
For test [4], the target named is T2, Fatty-acid amide hydrolase 1 (Homo sapiens) (UniProt O00519).
T2 sequence (whole entry): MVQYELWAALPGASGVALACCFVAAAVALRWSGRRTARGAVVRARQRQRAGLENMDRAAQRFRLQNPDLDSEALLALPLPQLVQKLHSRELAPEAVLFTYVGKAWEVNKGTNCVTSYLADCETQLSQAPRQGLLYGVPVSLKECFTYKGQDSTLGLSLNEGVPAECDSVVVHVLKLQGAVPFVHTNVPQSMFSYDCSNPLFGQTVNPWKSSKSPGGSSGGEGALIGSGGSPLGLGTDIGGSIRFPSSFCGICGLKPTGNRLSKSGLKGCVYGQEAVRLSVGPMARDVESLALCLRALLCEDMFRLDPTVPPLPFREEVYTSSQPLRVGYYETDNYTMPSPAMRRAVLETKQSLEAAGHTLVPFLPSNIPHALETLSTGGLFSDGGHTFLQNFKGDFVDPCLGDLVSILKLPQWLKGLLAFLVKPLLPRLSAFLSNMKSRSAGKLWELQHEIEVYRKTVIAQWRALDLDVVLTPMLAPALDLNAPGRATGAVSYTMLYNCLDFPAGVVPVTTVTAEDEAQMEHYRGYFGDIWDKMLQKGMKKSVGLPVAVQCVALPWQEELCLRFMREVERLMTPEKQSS
The test is described as follows: Inhibition of recombinant human FAAH using AMC arachidonoylamide as substrate at 10 uM after 30 mins by fluorescence assay relative to control. Put shortly:
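Human recombinant FAAH (0.9 µg/well) in 125 mM Tris pH 9.0 with 1 mM EDTA and 0.1 mg/ml BSA at room temperature. Substrate was AMC arachidonoylamide, final 10 µM. Compound range 200–0.0128 µM. Fluorescence (ex 340/em 460 nm) read after 30 min with no-enzyme blanks subtracted. IC50 from sigmoidal dose-response fit.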

Test [5] concerns Mus musculus. The test is described as follows: Antinociceptive activity in po dosed oxaliplatin-induced neuropathic pain 4r5CD-1 albino mouse model assessed as pain relief treated on day 15 post oxaliplatin treatment by cold plate test. In kind it is functional, organism-based. Put shortly:
as §1

Test [6] concerns Mus musculus. The test is described as follows: Effect on 2-AG level in brain of oxaliplatin-induced neuropathic pain 4r5CD-1 albino mouse model at 30 mg/kg, po measured at 1 hr post last dose on day 15 by LC-MS/MS analysis. Type of test: functional, organism-based. Put shortly:
(§2)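 Mice received oxaliplatin 2.4 mg/kg i.p. plus compound 30 mg/kg p.o. or vehicle for 14 days. On day 15 they were decapitated 1 h after the last dose. Brain and spinal cord were washed in PBS and snap-frozen. 2-AG was quantified by LC-MS/MS.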

Test [7] relates to Mus musculus. As to the kind of experiment: Effect on 2-AG level in spinal cord of oxaliplatin-induced neuropathic pain 4r5CD-1 albino mouse model at 30 mg/kg, po measured at 1 hr post last dose on day 15 by LC-MS/MS analysis. Type of test: functional, organism-based. The essentials: as §2
Test [8] relates to Mus musculus. The test is described as follows: Antinociceptive activity in oxaliplatin-induced 4r5CD-1 albino mouse assessed as […] pain relief at 30 mg/kg, po cotreated with oxaliplatin on day 1 to 14 measured up to 24 hrs post last on day 15 by cold plate test. Type of test: functional, organism-based. The essentials: (§3)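 Male CD-1 mice (22–25 g) given oxaliplatin 2.4 mg/kg i.p. in 5% glucose on days 1-2, 5-9, 12-14. Compound suspended in CMC, 30 mg/kg p.o., given on the same schedule. Cold plate held at 4 °C ± 1 °C, 60 s cut-off. Latency to first hind-paw lifting or licking recorded on days 7 and 15, 24 h after the last dose. 10 mice per group over 2 sets, mean ± S.E.M.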

For test [9], the target named is Cannabinoid receptor 2 (Homo sapiens) (UniProt P34972). The test is described as follows: Displacement of [3H]CP55,940 from human CB2 receptor expressed in CHOK1 cell membranes at 10 uM after 90 mins relative to control. The essentials: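 Membranes expressing hCB1 or hCB2 were incubated in 50 mM Tris-HCl, 2.5 mM EDTA, 5 mM MgCl2 with fatty-acid-free BSA, pH 7.4. Incubation with compound and 0.5 nM [3H]CP55,940 for 90 min at 30 °C. Nonspecific binding defined with 10 µM […]. Samples were filtered on GF/B, washed twelve times with ice-cold buffer, and radioactivity counted.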
Chain of Cannabinoid receptor 2 (Homo sapiens) (P34972 whole entry): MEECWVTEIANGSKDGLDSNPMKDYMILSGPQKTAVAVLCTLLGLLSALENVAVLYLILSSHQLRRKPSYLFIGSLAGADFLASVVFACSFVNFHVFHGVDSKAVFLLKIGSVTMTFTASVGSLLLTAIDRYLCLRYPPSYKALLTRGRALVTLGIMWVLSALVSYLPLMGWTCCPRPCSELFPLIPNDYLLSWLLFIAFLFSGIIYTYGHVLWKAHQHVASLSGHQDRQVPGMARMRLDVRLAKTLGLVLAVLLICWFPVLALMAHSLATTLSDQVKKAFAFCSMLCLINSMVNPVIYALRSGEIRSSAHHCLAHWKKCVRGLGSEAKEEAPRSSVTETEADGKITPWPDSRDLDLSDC
On the technique in general: Loss of bound radioactivity is the signal in a displacement assay; it reports binding, not function.

Test [10] addresses T1, Monoglyceride lipase (Homo sapiens). Conditions: 20 uM. This is another data set of the same source.
The test system of test [11] is Mus musculus. The test is described as follows: Antinociceptive activity in oxaliplatin-induced neuropathic pain 4r5CD-1 albino mouse model assessed as reduction in cold allodynia at 30 mg/kg, po cotreated with oxaliplatin on day 1 to 14 measured on day 7 and 15 by cold plate test. In kind it is functional, organism-based. Put shortly: as §3

For `Cc1cccc(Cn2nc(C(=O)N3CCC(Cc4ccccc4)CC3)cc2-c2ccc(O)cc2)c1`, the result in the test on Mus musculus [1], in the test on Mus musculus [3], in the test with Mus musculus [8] and in the test with Mus musculus [11] was Active. Further, the inhibition entry in [2] and in test [10] was “Active” in each case. Further, the values for the inhibition in test [4] and in test [9] were 7% and 35%, respectively. In addition, the Activity entry in the test with Mus musculus [5] is “Dose-dependent effect”. Also, the outcome with Mus musculus [6] and in the test on Mus musculus [7] was inactive.

As a reminder, the inhibition is the drop in the measured response relative to a control, in per cent.

The record behind these values is ChEMBL document CHEMBL4033784, “Discovery of 1,5-Diphenylpyrazole-3-Carboxamide Derivatives as Potent, Reversible, and Selective Monoacylglycerol Lipase (MAGL) Inhibitors” (J Med Chem, 2018).
